Measured values as given in ChEMBL document CHEMBL3808334, “Synthesis and in vitro evaluation of novel triazine analogues as anticancer agents and their interaction studies with bovine serum albumin” (Eur J Med Chem, 2016).

Tests used:
Assay type in all cases: functional
[1] = test system: NCI/ADR-RES; assay: Growth inhibition of human NCI/ADR-RES cells assessed as cell growth at 10^-6 M incubated for 48 hrs by sulforhodamine B assay; conditions: read-out: Activity
[2] = Growth inhibition of human leukemia cells incubated for 48 hrs by sulforhodamine B assay; conditions: Leukemia cell; for CC50: read-out: LC50 (the source's name)
[3] = test system: Malme-3M; assay: Growth inhibition of human MALME-3M cells assessed as cell growth at 10^-5 M incubated for 48 hrs by sulforhodamine B assay; conditions: read-out: Activity
[4] = test system: HT-29; assay: Growth inhibition of human HT-29 cells assessed as cell growth at 10 uM incubated for 48 hrs by sulforhodamine B assay; conditions: HT-29, 48 h, read-out: Activity
[5] = Growth inhibition of human HOP62 cells assessed as cell growth at 10^-4 M incubated for 48 hrs by sulforhodamine B assay; conditions: HOP-62, 48 h, read-out: Activity
[6] = Growth inhibition of human OVCAR3 cells assessed as cell growth at 10^-7 M incubated for 48 hrs by sulforhodamine B assay; conditions: OVCAR-3, 48 h, read-out: Activity
[7] = Growth inhibition of human SW620 cells assessed as cell growth at 10^-7 M incubated for 48 hrs by sulforhodamine B assay; conditions: SW-620, 48 h, read-out: Activity
[8] = test system: NCI-H226; assay: Growth inhibition of human NCI-H226 cells assessed as cell growth at 10^-7 M incubated for 48 hrs by sulforhodamine B assay; conditions: NCI-H226, 48 h, read-out: Activity
[9] = Growth inhibition of human OVCAR8 cells assessed as cell growth at 10^-6 M incubated for 48 hrs by sulforhodamine B assay; conditions: OVCAR-8, 48 h, read-out: Activity
[10] = test system: HT-29; assay: Growth inhibition of human HT-29 cells assessed as cell growth at 10^-8 M incubated for 48 hrs by sulforhodamine B assay; conditions: HT-29, 48 h, read-out: Activity
[11] = Growth inhibition of human BT549 cells assessed as cell growth at 10^-6 M incubated for 48 hrs by sulforhodamine B assay; conditions: BT-549, 48 h, read-out: Activity
Procedure, shortened: (§1)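 Five-dose assay: five concentrations from 10-fold or ½-log serial dilutions. Cells are plated at 5,000–40,000 per well according to doubling time, grown 24 h, then exposed 48 h at 37 °C, 5% CO₂. Fixed with cold 50% TCA (final addition) for 60 min at 4 °C and stained with 0.4% SRB in 1% acetic acid. Bound dye is solubilized in 10 mM Tris base and read at 515 nm. GI₅₀ is where [(Ti−Tz)/(C−Tz)]×100 = 50, with a time-zero plate as Tz.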

[12] = test system: NCI/ADR-RES; assay: Growth inhibition of human NCI/ADR-RES cells assessed as cell growth at 10^-4 M incubated for 48 hrs by sulforhodamine B assay; conditions: read-out: Activity
[13] = test system: 786-0; assay: Growth inhibition of human 786-0 cells assessed as cell growth at 10^-7 M incubated for 48 hrs by sulforhodamine B assay; conditions: 786-0, 48 h, read-out: Activity; procedure, shortened: as §1
[14] = test system: SK-MEL-5; assay: Growth inhibition of human SK-MEL-5 cells incubated for 48 hrs by sulforhodamine B assay; conditions: SK-MEL-5, 48 h
Procedure, shortened: (§2)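 Cells were plated at 5,000–40,000 per well according to doubling time and preincubated 24 h at 37 °C in 5% CO2; time-zero plates were then TCA-fixed. Five concentrations (10-fold or ½-log dilutions, DMSO stock) were incubated 48 h. Cells were TCA-fixed, stained with 0.4% SRB and read at 515 nm. GI50 was taken where [(Ti−Tz)/(C−Tz)]×100 = 50.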

[15] = test system: MDA-MB-468; assay: Growth inhibition of human MDA-MB-468 cells assessed as cell growth at 10^-6 M incubated for 48 hrs by sulforhodamine B assay; conditions: MDA-MB-468, 48 h, read-out: Activity
[16] = test system: MDA-MB-231; assay: Growth inhibition of human MDA-MB-231 cells assessed as cell growth at 10^-6 M incubated for 48 hrs by sulforhodamine B assay; conditions: MDA-MB-231, 48 h, read-out: Activity
[17] = test system: U-251; assay: Growth inhibition of human U251 cells assessed as cell growth at 10^-5 M incubated for 48 hrs by sulforhodamine B assay; conditions: U-251, 48 h, read-out: Activity
[18] = Growth inhibition of human SKOV3 cells assessed as cell growth at 10^-4 M incubated for 48 hrs by sulforhodamine B assay; conditions: SK-OV-3, 48 h, read-out: Activity
[19] = Growth inhibition of human SF268 cells assessed as cell growth at 10^-4 M incubated for 48 hrs by sulforhodamine B assay; conditions: SF-268, 48 h, read-out: Activity
[20] = Growth inhibition of human Hs 578T cells assessed as cell growth at 10 uM incubated for 48 hrs by sulforhodamine B assay; conditions: read-out: Activity
[21] = Growth inhibition of human Caki1 cells assessed as cell growth at 10^-5 M incubated for 48 hrs by sulforhodamine B assay; conditions: CAKI-1, 48 h, read-out: Activity
Procedure, shortened: (§3)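 Cells seeded at 5,000–40,000/well according to doubling time and preincubated 24 h at 37 °C, 5% CO2. Time-zero plates were TCA-fixed. DMSO concentrate was diluted in medium with 50 µg/ml gentamicin to give five concentrations (10-fold or ½ log steps), then exposed 48 h. Cells were TCA-fixed, stained with 0.4% SRB and read at 515 nm. Percent growth was taken against time-zero and control; GI50, TGI and LC50 derived.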

[22] = test system: SN12C; assay: Growth inhibition of human SN12C cells assessed as cell growth at 10^-4 M incubated for 48 hrs by sulforhodamine B assay; conditions: read-out: Activity
[23] = test system: ACHN; assay: Growth inhibition of human ACHN cells assessed as cell growth at 10^-4 M incubated for 48 hrs by sulforhodamine B assay; conditions: read-out: Activity; procedure, shortened: as §1
[24] = Growth inhibition of human melanoma cells incubated for 48 hrs by sulforhodamine B assay; conditions: Melanoma cell; for CC50: read-out: LC50 (the source's name)
[25] = test system: NCI-H226; assay: Growth inhibition of human NCI-H226 cells incubated for 48 hrs by sulforhodamine B assay; conditions: NCI-H226, 48 h; procedure, shortened: as §2
[26] = Growth inhibition of human SNB75 cells assessed as cell growth at 10^-7 M incubated for 48 hrs by sulforhodamine B assay; conditions: SNB-75, 48 h, read-out: Activity
[27] = test system: MDA-MB-435; assay: Growth inhibition of human MDA-MB-435 cells assessed as cell growth at 10^-8 M incubated for 48 hrs by sulforhodamine B assay; conditions: MDA-MB-435, 48 h, read-out: Activity
[28] = Growth inhibition of human HOP62 cells incubated for 48 hrs by sulforhodamine B assay; conditions: HOP-62, 48 h; procedure, shortened: as §3
[29] = read-out: LC50 (the source's name)
[30] = read-out: pLC50 (the source's name) (converted)

Work on Fc1ccc(-c2nc(Nc3ccc(-c4nc5ccccc5[nH]4)cc3)nc(N3CCOCC3)n2)cc1 yielded a growth at 1 µM [1] of 90%, a GI50 [2] of 2.02 µM and a TGI [2] of 6.11 µM. The CC50 [2] was > 100 µM, the growth at 10 µM [3] was -71% and the growth at 10 µM [4] was -23.1%. The growth at 100 µM [5] was -33%, the growth at 0.1 µM [6] was 100% and the growth at 0.1 µM [7] was 100%. For the same molecule, the growth at 0.1 µM [8] was 111%, the growth at 1 µM [9] was 101% and the growth at 0.01 µM [10] was 100%. It also gave a growth at 1 µM [11] of 83%, a growth at 100 µM [12] of -13% and a growth at 0.1 µM [13] of 97%. For the same molecule, the GI50 ([14]; read-out: GI50) was 1.79 µM, the CC50 [14, 29] was 6.28 µM and the TGI ([14]; read-out: TGI) was 3.36 µM. It also gave a GI50 ([14]; read-out: pGI50 (converted)) of 1.78 µM, a CC50 [14, 30] of 6.31 µM and a TGI ([14]; read-out: pTGI (converted)) of 3.39 µM. For the same molecule, the growth at 1 µM [15] was 106%, the growth at 1 µM [16] was 73% and the growth at 10 µM [17] was 5%. For the same molecule, the growth at 100 µM [18] was -49%, the growth at 100 µM [19] was -4% and the growth at 10 µM [20] was -11.9%. For the same molecule, the growth at 10 µM [21] was -37%, the growth at 100 µM [22] was -21% and the growth at 100 µM [23] was 3%. The GI50 [24] was 1.91 µM, the TGI [24] was 4.04 µM and the CC50 [24] was 7.43 µM. For the same molecule, the GI50 ([25]; read-out: GI50) was 3.32 µM, the CC50 [25, 29] was > 100 µM and the TGI ([25]; read-out: TGI) was 8.6 µM. For the same molecule, the GI50 ([25]; read-out: pGI50 (converted)) was 3.31 µM, the CC50 [25, 30] was > 100 µM and the TGI ([25]; read-out: pTGI (converted)) was 8.51 µM. The growth at 0.1 µM [26] was 89%, the growth at 0.01 µM [27] was 99% and the GI50 ([28]; read-out: GI50) was 2.11 µM. For the same molecule, the LC50 ([28]; read-out: LC50) was > 100 µM, the TGI ([28]; read-out: TGI) was 5.3 µM and the GI50 ([28]; read-out: pGI50 (converted)) was 2.09 µM. For the same molecule, the LC50 ([28]; read-out: pLC50 (converted)) was > 100 µM and the TGI ([28]; read-out: pTGI (converted)) was 5.25 µM.
Work on c1ccc(-c2nc(Nc3ccc(-c4nc5ccccc5[nH]4)cc3)nc(N3CCOCC3)n2)cc1 yielded a growth at 1 µM [1] of 81%, a GI50 [2] of 0.57 µM and a TGI [2] of 2.17 µM. The CC50 [2] was 16.3 µM, the growth at 10 µM [3] was -73% and the growth at 10 µM [4] was -59.9%. It also gave a growth at 100 µM [5] of -62%, a growth at 0.1 µM [6] of 98% and a growth at 0.1 µM [7] of 92%. The growth at 0.1 µM [8] was 120%, the growth at 1 µM [9] was 89% and the growth at 0.01 µM [10] was 105%. The growth at 1 µM [11] was 100%, the growth at 100 µM [12] was -33% and the growth at 0.1 µM [13] was 78%. It also gave a GI50 ([14]; read-out: GI50) of 1.69 µM, a CC50 [14, 29] of 5.9 µM and a TGI ([14]; read-out: TGI) of 3.15 µM. The GI50 ([14]; read-out: pGI50 (converted)) was 1.7 µM, the CC50 [14, 30] was 5.89 µM and the TGI ([14]; read-out: pTGI (converted)) was 3.16 µM. It also gave a growth at 1 µM [15] of 102%, a growth at 1 µM [16] of 63% and a growth at 10 µM [17] of -85%. The growth at 100 µM [18] was -100%, the growth at 100 µM [19] was -78% and the growth at 10 µM [20] was -39.9%. The growth at 10 µM [21] was -100%, the growth at 100 µM [22] was -59% and the growth at 100 µM [23] was -70%. The GI50 [24] was 1.56 µM, the TGI [24] was 3.18 µM and the CC50 [24] was 6.52 µM. It also gave a GI50 ([25]; read-out: GI50) of 2.4 µM, a CC50 [25, 29] of 8.75 µM and a TGI ([25]; read-out: TGI) of 4.58 µM. For the same molecule, the GI50 ([25]; read-out: pGI50 (converted)) was 2.4 µM, the CC50 [25, 30] was 8.71 µM and the TGI ([25]; read-out: pTGI (converted)) was 4.57 µM. It also gave a growth at 0.1 µM [26] of 96%, a growth at 0.01 µM [27] of 98% and a GI50 ([28]; read-out: GI50) of 1.73 µM. It also gave an LC50 ([28]; read-out: LC50) of 7.16 µM, a TGI ([28]; read-out: TGI) of 3.52 µM and a GI50 ([28]; read-out: pGI50 (converted)) of 1.74 µM. For the same molecule, the LC50 ([28]; read-out: pLC50 (converted)) was 7.08 µM and the TGI ([28]; read-out: pTGI (converted)) was 3.55 µM.
